What was measured:
[1] = Inhibition of GAT1-mediated [3H]GABA uptake in porcine frontal cortex membrane fraction 2B compound preincubated for 10 mins by scintillation counting; type: cell membranes, Sus scrofa
Summary of the method: (§1)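 50 nM [³H]GABA plus unlabelled GABA added, then 4 min at 37 °C. Stopped by filtration through glass-fibre filters presoaked in 0.9% NaCl, washed, scintillation counted. Triplicate; IC50 as mean ± SEM.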

[2] = Inhibition of GAT3-mediated [3H]GABA uptake in porcine brain stem membrane fraction 2C compound preincubated for 10 mins by scintillation counting; type: cell membranes, Sus scrofa; summary of the method: as §1
Bos taurus [3] = species: Bos taurus; experiment: Inhibition of GAT1-mediated [3H]GABA uptake in bovine frontal cortex membrane fraction 2B assessed as remaining GABA uptake activity preincubated at 100 uM for 10 mins by scintillation counting; type: cell membranes
Summary of the method: (§2)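 Preliminary single-concentration screen giving percent remaining GABA uptake. Membranes were preincubated with compound for 10 min at 37 °C in Tris-HCl pH 7.2 saline with glucose. Then 50 nM [³H]GABA plus unlabelled GABA was added for 4 min at 37 °C. Filtration harvest onto NaCl-presoaked glass-fibre filters, saline washes, liquid scintillation counting. IC50 pursued only when uptake fell below 50%.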

[4] = Inhibition of GAT3-mediated [3H]GABA uptake in bovine brain stem membrane fraction 2C compound preincubated for 10 mins by scintillation counting; type: cell membranes, Bos taurus; summary of the method: as §1
[5] = Inhibition of GAT1-mediated [3H]GABA uptake in bovine frontal cortex membrane fraction 2B compound preincubated for 10 mins by scintillation counting; type: cell membranes, Bos taurus; summary of the method: as §1
Bos taurus [6] = species: Bos taurus; experiment: Inhibition of GAT3-mediated [3H]GABA uptake in bovine brain stem membrane fraction 2C assessed as remaining GABA uptake activity preincubated at 100 uM for 10 mins by scintillation counting; type: cell membranes; summary of the method: as §2
[7] = Inhibition of GAT1-mediated [3H]GABA uptake in calf frontal cortex membrane fraction 2B compound preincubated for 10 mins by scintillation counting; type: cell membranes, Bos taurus; summary of the method: as §1
Bos taurus [8] = species: Bos taurus; experiment: Inhibition of GAT1-mediated [3H]GABA uptake in calf frontal cortex membrane fraction 2B assessed as remaining GABA uptake activity preincubated at 100 uM for 10 mins by scintillation counting; type: cell membranes; summary of the method: as §2
[9] = Inhibition of GAT3-mediated [3H]GABA uptake in calf brain stem membrane fraction 2C compound preincubated for 10 mins by scintillation counting; type: cell membranes, Bos taurus; summary of the method: as §1
Bos taurus [10] = species: Bos taurus; experiment: Inhibition of GAT3-mediated [3H]GABA uptake in calf brain stem membrane fraction 2C assessed as remaining GABA uptake activity preincubated at 100 uM for 10 mins by scintillation counting; type: cell membranes; summary of the method: as §2
Sus scrofa [11] = species: Sus scrofa; experiment: Inhibition of GAT1-mediated [3H]GABA uptake in porcine frontal cortex membrane fraction 2B assessed as remaining GABA uptake activity preincubated at 100 uM for 10 mins by scintillation counting; type: cell membranes; summary of the method: as §2
Sus scrofa [12] = species: Sus scrofa; experiment: Inhibition of GAT3-mediated [3H]GABA uptake in porcine brain stem membrane fraction 2C assessed as remaining GABA uptake activity preincubated at 100 uM for 10 mins by scintillation counting; type: cell membranes; summary of the method: as §2

| SMILES | IC50 [1] [µM] | IC50 [2] [µM] | Activity (Sus scrofa [11]) [%] | Activity (Sus scrofa [12]) [%] | also measured |
| --- | --- | --- | --- | --- | --- |
| COc1ccc(C(OCCN2C[C@@](O)(c3ccc(OC)cc3)C[C@@H]2C(=O)O)(c2ccc(OC)cc2)c2ccc(OC)cc2)cc1 | 56 | 38 |  |  |  |
| COc1ccc([C@@]2(O)C[C@@H](C(=O)O)N(CCC=C(c3ccccc3)c3ccccc3)C2)cc1 |  |  |  |  | Activity (Bos taurus [3]): > 50%; IC50 [4]: > 100 µM; IC50 [5]: > 100 µM; Activity (Bos taurus [6]): > 50% |
| COc1ccc([C@]2(O)C[C@H](C(=O)O)N(CCC=C(c3ccccc3)c3ccccc3)C2)cc1 |  |  |  |  | IC50 [7]: > 100 µM; Activity (Bos taurus [8]): > 50%; IC50 [9]: > 100 µM; Activity (Bos taurus [10]): > 50% |
| COc1ccc([C@]2(O)C[C@@H](C(=O)O)N(CCC=C(c3ccccc3)c3ccccc3)C2)cc1 |  |  |  |  | Activity (Bos taurus [3]): > 50%; IC50 [4]: 237 µM; IC50 [5]: > 100 µM |
| COc1ccc([C@@]2(O)CN[C@H](C(=O)O)C2)cc1 | > 100 | > 100 | > 50 | > 50 |  |
| COc1ccc([C@]2(O)CN[C@@H](CC(=O)O)C2)cc1 | > 100 | > 100 | > 50 | > 50 |  |
| COc1ccc(C(OCCN2C[C@](O)(c3ccc(OC)cc3)C[C@H]2C(=O)O)(c2ccc(OC)cc2)c2ccc(OC)cc2)cc1 |  |  |  |  | IC50 [4]: 29.7 µM; IC50 [5]: 45.1 µM |
| COc1ccc([C@@]2(O)CN[C@H](CC(=O)O)C2)cc1 | > 100 | > 100 | > 50 | > 50 |  |
| COc1ccc([C@]2(O)CN[C@@H](C(=O)O)C2)cc1 | > 100 | > 100 | > 50 | > 50 |  |
| COc1ccc(C(OCCN2C[C@@](O)(c3ccc(OC)cc3)C[C@@H]2CC(=O)O)(c2ccc(OC)cc2)c2ccc(OC)cc2)cc1 | 59.2 | 66.1 |  |  |  |
| COc1ccc(C(OCCN2C[C@](O)(c3ccc(OC)cc3)C[C@@H]2CC(=O)O)(c2ccc(OC)cc2)c2ccc(OC)cc2)cc1 | 64.5 | 65.4 |  |  |  |
| COc1ccc([C@@]2(O)C[C@H](C(=O)O)N(CCC=C(c3ccccc3)c3ccccc3)C2)cc1 |  |  |  |  | IC50 [7]: > 100 µM; Activity (Bos taurus [8]): > 50%; IC50 [9]: > 100 µM; Activity (Bos taurus [10]): > 50% |
| COc1ccc(C(OCCN2C[C@@](O)(c3ccc(OC)cc3)C[C@H]2C(=O)O)(c2ccc(OC)cc2)c2ccc(OC)cc2)cc1 |  |  |  |  | IC50 [4]: 63.3 µM; IC50 [5]: 68.1 µM |
| COc1ccc(C(OCCN2C[C@](O)(c3ccc(OC)cc3)C[C@@H]2C(=O)O)(c2ccc(OC)cc2)c2ccc(OC)cc2)cc1 | 71 |  |  |  | IC50 [4]: > 100 µM; Activity (Bos taurus [6]): > 50% |
| COc1ccc(C(OCCN2C[C@](O)(c3ccc(OC)cc3)C[C@H]2CC(=O)O)(c2ccc(OC)cc2)c2ccc(OC)cc2)cc1 | 48.4 | 66.7 |  |  |  |
| COc1ccc(C(OCCN2C[C@@](O)(c3ccc(OC)cc3)C[C@H]2CC(=O)O)(c2ccc(OC)cc2)c2ccc(OC)cc2)cc1 | 75.2 | 78.9 |  |  |  |

Continued, in another order:

| IC50 [1] [µM] | IC50 [2] [µM] | Activity (Sus scrofa [11]) [%] | Activity (Sus scrofa [12]) [%] | SMILES | also measured |
| --- | --- | --- | --- | --- | --- |
| > 100 | 122 | > 50 |  | COc1ccc([C@@]2(O)C[C@@H](CC(=O)O)N(CCC=C(c3sccc3C)c3sccc3C)C2)cc1 |  |
| > 100 | > 100 | > 50 | > 50 | COc1ccc([C@]2(O)C[C@H](CC(=O)O)N(CCC=C(c3sccc3C)c3sccc3C)C2)cc1 |  |
| > 100 | 124 | > 50 |  | COc1ccc([C@]2(O)C[C@@H](CC(=O)O)N(CCC=C(c3sccc3C)c3sccc3C)C2)cc1 |  |
| 114 | > 100 |  | > 50 | COc1ccc([C@@]2(O)C[C@H](CC(=O)O)N(CCC=C(c3sccc3C)c3sccc3C)C2)cc1 |  |

— ChEMBL document CHEMBL2311438, “Synthesis and biological evaluation of 4-hydroxy-4-(4-methoxyphenyl)-substituted proline and pyrrolidin-2-ylacetic acid derivatives as GABA uptake inhibitors” (Bioorg Med Chem, 2013)
